Holding throughout (type): functional
For test [1], the system named is Escherichia coli. Put plainly: Antibacterial activity against Escherichia coli 107 ATCC 25922 assessed as bacterial growth inhibition by susceptibility testing assay. Summed up:
(§1)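 Broth microdilution MIC per CLSI in cation-adjusted Mueller Hinton broth, made fresh and held at 4 °C before testing. Medium supplemented with lysed horse blood where appropriate. Compound stocks prepared and serially diluted in sterile deionized water. Runs were accepted against QC ranges for comparator antibiotics and ATCC QC strains.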

Test [2] deals with Streptococcus pneumoniae. Put plainly: Antibacterial activity against tet(M) tetracycline-resistant Streptococcus pneumoniae 160 assessed as bacterial growth inhibition by susceptibility testing assay.
In test [3] the test system is Klebsiella pneumoniae. Put plainly: Antibacterial activity against Klebsiella pneumoniae 457 harboring CTX-M-15 gene assessed as bacterial growth inhibition by susceptibility testing assay. As to conditions: Klebsiella pneumoniae, 457; read-out: MIC. The procedure, abridged:
(§2)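 Broth microdilution MIC per CLSI in 96-well plates; compound stocks prepared and serially diluted in sterile deionized water; cation-adjusted Mueller Hinton broth prepared fresh and held at 4 °C before testing, supplemented with lysed horse blood as appropriate; runs accepted when comparator antibiotics fell within QC ranges for appropriate ATCC quality control strains.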

Test [4] relates to Staphylococcus aureus. Put plainly: Antibacterial activity against Staphylococcus aureus 101 ATCC 29213 assessed as bacterial growth inhibition by susceptibility testing assay. As to conditions: Staphylococcus aureus, 101 ATCC 29213; read-out: MIC. Summed up:
as §1

Test [5] concerns Acinetobacter baumannii. As to the kind of experiment: Antibacterial activity against tet(B) tetracycline-resistant Acinetobacter baumannii 250 assessed as bacterial growth inhibition by susceptibility testing assay. Summed up:
as §2

Test [6] deals with Proteus mirabilis. As to the kind of experiment: Antibacterial activity against Proteus mirabilis 385 assessed as bacterial growth inhibition by susceptibility testing assay. Summed up:
as §1

The subject of test [7] is Enterobacter cloacae. As to the kind of experiment: Antibacterial activity against tet(A) tetracycline-resistant Enterobacter cloacae 603 assessed as bacterial growth inhibition by susceptibility testing assay. Summed up: as §2
The test system of test [8] is Staphylococcus aureus. As to the kind of experiment: Antibacterial activity against methicillin-resistant, tet(M) tetracycline-resistant Staphylococcus aureus 161 assessed as bacterial growth inhibition by susceptibility testing assay. Summed up:
as §2

The subject of test [9] is Escherichia coli. Put plainly: Antibacterial activity against tet(A) tetracycline-resistant Escherichia coli 155 assessed as bacterial growth inhibition by susceptibility testing assay. As to conditions: Escherichia coli, 155; read-out: MIC. Summed up: as §2
In test [10] the test system is Burkholderia cenocepacia. Put plainly: Antibacterial activity against Burkholderia cenocepacia 240 assessed as bacterial growth inhibition by susceptibility testing assay. The procedure, abridged:
(§3)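 Medium supplemented with lysed horse blood where appropriate. Compound stocks prepared and serially diluted in sterile deionized water. Runs were accepted against QC ranges for comparator antibiotics and ATCC QC strains.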

Test [11] relates to Pseudomonas aeruginosa. Put plainly: Antibacterial activity against Pseudomonas aeruginosa 555 BAA-47 assessed as bacterial growth inhibition by susceptibility testing assay. As to conditions: Pseudomonas aeruginosa, 555 BAA-47; read-out: MIC. The procedure, abridged: as §1
In test [12] the test system is Staphylococcus aureus. As to the kind of experiment: Antibacterial activity against tet(K) tetracycline-resistant Staphylococcus aureus 158 assessed as bacterial growth inhibition by susceptibility testing assay. As to conditions: Staphylococcus aureus, 158; read-out: MIC.
The subject of test [13] is Enterococcus faecium. Put plainly: Antibacterial activity against tet(M) tetracycline-resistant Enterococcus faecium 404 assessed as bacterial growth inhibition by susceptibility testing assay.
In test [14] the test system is Enterococcus faecalis. As to the kind of experiment: Antibacterial activity against tet(M) tetracycline-resistant Enterococcus faecalis 327 assessed as bacterial growth inhibition by susceptibility testing assay. The procedure, abridged:
as §2

Test [15] relates to Stenotrophomonas maltophilia. Put plainly: Antibacterial activity against Stenotrophomonas maltophilia 256 assessed as bacterial growth inhibition by susceptibility testing assay. Summed up: as §3
Setting [16] is: Escherichia coli, 107 ATCC 25922, read-out: MIC.
The mark [17] stands for this setting: Streptococcus pneumoniae, 160, read-out: MIC.
Where [18] appears, read: Acinetobacter baumannii, 250, read-out: MIC.
Where [19] appears, read: Proteus mirabilis, 385, read-out: MIC.
The mark [20] stands for this setting: Enterobacter cloacae, 603, read-out: MIC.
The mark [21] stands for this setting: Staphylococcus aureus, 161, read-out: MIC.
Where [22] appears, read: Burkholderia cenocepacia, 240, read-out: MIC.
The mark [23] stands for this setting: Enterococcus faecium, 404, read-out: MIC.
Where [24] appears, read: Enterococcus faecalis, 327, read-out: MIC.
Setting [25] is: Stenotrophomonas maltophilia, 256, read-out: MIC.

≈ marks a conversion by molar mass, not a printed value.

Usually MIC stands for the least concentration at which growth counts as inhibited. `CN(C)[C@@H]1C(O)=C(C(N)=O)C(=O)[C@@]2(O)C(O)=C3C(=O)c4c(O)c5c(c(F)c4C[C@H]3C[C@@H]12)[C@@H]1[C@@H](CCN1C)CN5` (stereo in doubt; 10b): the minimal inhibitory concentration (MIC) in test [1] was determined as 0.25 µg/mL (≈ 0.461 µM); in [2], 0.125 µg/mL (≈ 0.23 µM); in [3] it was 1 µg/mL (≈ 1.84 µM); in test [4] it was 0.5 µg/mL (≈ 0.922 µM); in test [5] it was 8 µg/mL (≈ 14.7 µM); in [6], 2 µg/mL (≈ 3.69 µM). Besides, the MIC in test [7] was 2 µg/mL (≈ 3.69 µM); in [8], 4 µg/mL (≈ 7.37 µM); in [9], 1 µg/mL (≈ 1.84 µM); in test [10], 32 µg/mL (≈ 59 µM); in test [11] it was 8 µg/mL (≈ 14.7 µM); in test [12], 0.125 µg/mL (≈ 0.23 µM). Besides, the MIC in [13] came out at 1 µg/mL (≈ 1.84 µM); in test [14], 4 µg/mL (≈ 7.37 µM); in test [15], 4 µg/mL (≈ 7.37 µM).

`CN(C)[C@@H]1C(O)=C(C(N)=O)C(=O)[C@@]2(O)C(O)=C3C(=O)c4c(O)c5c(c(F)c4C[C@H]3C[C@@H]12)[C@@H]1[C@@H](CCN1CCNCC(F)F)CN5`: the MIC in test [1] (setting [16]) is 0.25 µg/mL (≈ 0.393 µM); in test [2] (setting [17]), not above 0.0156 µg/mL; in [3], 4 µg/mL (≈ 6.29 µM); in [4] it was 0.5 µg/mL (≈ 0.787 µM); in test [5] (setting [18]), 8 µg/mL (≈ 12.6 µM); in [6] (setting [19]), 8 µg/mL (≈ 12.6 µM). The minimum inhibitory concentration (MIC) in [7] (setting [20]) was 8 µg/mL (≈ 12.6 µM); in test [8] (setting [21]), 1 µg/mL (≈ 1.57 µM); in test [9], 4 µg/mL (≈ 6.29 µM); in test [10] (setting [22]), 32 µg/mL (≈ 50.3 µM); in [11], more than 32 µg/mL; in [12], 0.0312 µg/mL (≈ 0.0491 µM). For the same compound, the results for the MIC in test [13] (setting [23]), in [14] (setting [24]) and in [15] (setting [25]) were 0.0625 µg/mL (≈ 0.0983 µM), 0.125 µg/mL (≈ 0.197 µM) and 4 µg/mL (≈ 6.29 µM), respectively.

Regarding `CN(C)[C@@H]1C(O)=C(C(N)=O)C(=O)[C@@]2(O)C(O)=C3C(=O)c4c(O)c5c(c(OC(F)(F)F)c4C[C@H]3C[C@@H]12)[C@@H]1[C@H](CN5)CC2COCCN21` (stereo not given in full), the MIC in test [1] (setting [16]) is 4 µg/mL (≈ 6.15 µM); in test [2] (setting [17]), 0.0625 µg/mL (≈ 0.0961 µM); in test [3], more than 32 µg/mL; in test [4], 2 µg/mL (≈ 3.07 µM); in test [5] (setting [18]), 16 µg/mL (≈ 24.6 µM); in [6] (setting [19]) it was more than 32 µg/mL. The minimum inhibitory concentration (MIC) in [7] (setting [20]) was more than 32 µg/mL; in test [8] (setting [21]), 4 µg/mL (≈ 6.15 µM); in [9], 16 µg/mL (≈ 24.6 µM); in test [10] (setting [22]) it was more than 32 µg/mL; in [11], more than 32 µg/mL; in test [12], 0.5 µg/mL (≈ 0.769 µM). Also, the values for the MIC in test [13] (setting [23]), in test [14] (setting [24]) and in test [15] (setting [25]) were 0.25 µg/mL (≈ 0.384 µM), 0.5 µg/mL (≈ 0.769 µM) and 16 µg/mL (≈ 24.6 µM), respectively.

As for `CN(C)[C@@H]1C(O)=C(C(N)=O)C(=O)[C@@]2(O)C(O)=C3C(=O)c4c(O)c5c(c(F)c4C[C@H]3C[C@@H]12)[C@H]1N(C)CC[C@@]1(C)CN5`, the MIC was found to be 0.25 µg/mL (≈ 0.449 µM) in test [1] (setting [16]); 0.25 µg/mL (≈ 0.449 µM) in [2] (setting [17]); 4 µg/mL (≈ 7.19 µM) in [3]; 0.5 µg/mL (≈ 0.898 µM) in [4]; 8 µg/mL (≈ 14.4 µM) in test [5] (setting [18]); 8 µg/mL (≈ 14.4 µM) in test [6] (setting [19]). Moreover, the MIC in test [7] (setting [20]) turned out to be 4 µg/mL (≈ 7.19 µM); in [8] (setting [21]) it was 8 µg/mL (≈ 14.4 µM); in test [9], 2 µg/mL (≈ 3.59 µM); in [10] (setting [22]) it was 32 µg/mL (≈ 57.5 µM); in test [11] it was 32 µg/mL (≈ 57.5 µM); in test [12] it was 0.125 µg/mL (≈ 0.225 µM). In addition, the MIC in test [13] (setting [23]) stood at 4 µg/mL (≈ 7.19 µM); in [14] (setting [24]), 8 µg/mL (≈ 14.4 µM); in test [15] (setting [25]) it was 2 µg/mL (≈ 3.59 µM).

On to `CN(C)[C@@H]1C(O)=C(C(N)=O)C(=O)[C@@]2(O)C(O)=C3C(=O)c4c(O)c5c(c(F)c4C[C@H]3C[C@@H]12)[C@@H]1[C@@H](CCN1CCO)CN5`, for which the MIC is 1 µg/mL (≈ 1.75 µM) in test [1] (setting [16]); 0.125 µg/mL (≈ 0.218 µM) in [2] (setting [17]); 4 µg/mL (≈ 6.99 µM) in test [3]; 2 µg/mL (≈ 3.49 µM) in [4]; more than 32 µg/mL in test [5] (setting [18]); 8 µg/mL (≈ 14 µM) in test [6] (setting [19]). The MIC in test [7] (setting [20]) is 16 µg/mL (≈ 27.9 µM); in test [8] (setting [21]) it was 4 µg/mL (≈ 6.99 µM); in [9], 16 µg/mL (≈ 27.9 µM); in test [10] (setting [22]) it was more than 32 µg/mL; in [11], 32 µg/mL (≈ 55.9 µM); in [12] it was 0.25 µg/mL (≈ 0.437 µM). Also, the minimum inhibitory concentration (MIC) was 1 µg/mL (≈ 1.75 µM) in [13] (setting [23]), 1 µg/mL (≈ 1.75 µM) in test [14] (setting [24]) and 32 µg/mL (≈ 55.9 µM) in [15] (setting [25]).

In the case of `CN(C)[C@@H]1C(O)=C(C(N)=O)C(=O)[C@@]2(O)C(O)=C3C(=O)c4c(O)cccc4[C@@](C)(O)[C@H]3C[C@@H]12` [TETRACYCLINE], the minimum inhibitory concentration (MIC) was 1 µg/mL (≈ 2.25 µM) in [1] (setting [16]); 8 µg/mL (≈ 18 µM) in test [3]; 0.125 µg/mL (≈ 0.281 µM) in test [4]; more than 32 µg/mL in test [5] (setting [18]); more than 32 µg/mL in [6] (setting [19]); more than 32 µg/mL in [7] (setting [20]). Also, the MIC was 64 µg/mL (≈ 144 µM) in test [8] (setting [21]), more than 64 µg/mL in test [9], more than 32 µg/mL in test [11] and more than 32 µg/mL in test [14] (setting [24]).

The values are drawn from ChEMBL document CHEMBL3580574, “Design, Synthesis, and Biological Evaluation of Hexacyclic Tetracyclines as Potent, Broad Spectrum Antibacterial Agents” (J Med Chem, 2015).
